Test [1] concerns the target T1, labeled rabbit muscle actin (Oryctolagus cuniculus, UniProt P68135). As to the kind of experiment: In vitro actin depolymerization assay. In kind it is biochemical. The settings on record: 5 μM, added after 1 h polymerization. An outline of the steps: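 Labeled rabbit muscle actin first polymerized for 1 h under polymerization-assay conditions. Test compound (5 μM) then added, and fluorescence (ex/em 365/410 nm) monitored kinetically for another hour at room temperature. DMSO vehicle; latrunculin A and cytochalasin B (5 μM) as controls; three separate tests.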

In test [2] the target is T1, labeled rabbit muscle actin. As to the kind of experiment: In vitro actin polymerization assay. In kind it is biochemical. To be noted: 5 μM; for actin polymerization curve, RFU reached (lowest point/plateau): CTRL about 37,000 RFU. In outline:
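Labeled rabbit muscle actin incubated with test compound (5 μM) using a commercial polymerization kit. DMSO as negative control; latrunculin A and cytochalasin B (5 μM) as reference agents. Filament assembly followed by fluorescence (ex/em 365/410 nm) in kinetic mode for 1 h at room temperature; curves representative of three separate tests.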

In the next test the target is human topoisomerase II (Homo sapiens, UniProt P11388). As to the kind of experiment: Human topoisomerase II decatenation assay. The settings on record: kDNA substrate. In kind it is biochemical. An outline of the steps:
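Decatenation of kinetoplast DNA (0.3 μg) by 3 U human topo II, with test compound at 1 or 10 μM or DMSO vehicle; linear and decatenated kDNA markers included. Gel: 1% agarose in 1X TAE with ethidium bromide (0.5 μg/ml), UV transilluminator read-out.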

Another test has as its system MDA‐MB‐231 cells. As to the kind of experiment: MTT assay. In kind it is cell-based, human. An outline of the steps: (§1)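 Cells seeded in 48-well plates and serum-starved. They were then exposed for 72 h to test compound dissolved in DMSO over 0.1–200 μM, with viability read by MTT. IC50 calculated from concentration–response data; experiments in triplicate, reported as mean ± SD.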
For orientation: Tetrazolium assays rely on reduction of a dye to a coloured formazan, in cell work by metabolically active cells.

The next test addresses T2, recombinant human topo I (Homo sapiens, UniProt P11387).
T2 sequence (P11387 1-765): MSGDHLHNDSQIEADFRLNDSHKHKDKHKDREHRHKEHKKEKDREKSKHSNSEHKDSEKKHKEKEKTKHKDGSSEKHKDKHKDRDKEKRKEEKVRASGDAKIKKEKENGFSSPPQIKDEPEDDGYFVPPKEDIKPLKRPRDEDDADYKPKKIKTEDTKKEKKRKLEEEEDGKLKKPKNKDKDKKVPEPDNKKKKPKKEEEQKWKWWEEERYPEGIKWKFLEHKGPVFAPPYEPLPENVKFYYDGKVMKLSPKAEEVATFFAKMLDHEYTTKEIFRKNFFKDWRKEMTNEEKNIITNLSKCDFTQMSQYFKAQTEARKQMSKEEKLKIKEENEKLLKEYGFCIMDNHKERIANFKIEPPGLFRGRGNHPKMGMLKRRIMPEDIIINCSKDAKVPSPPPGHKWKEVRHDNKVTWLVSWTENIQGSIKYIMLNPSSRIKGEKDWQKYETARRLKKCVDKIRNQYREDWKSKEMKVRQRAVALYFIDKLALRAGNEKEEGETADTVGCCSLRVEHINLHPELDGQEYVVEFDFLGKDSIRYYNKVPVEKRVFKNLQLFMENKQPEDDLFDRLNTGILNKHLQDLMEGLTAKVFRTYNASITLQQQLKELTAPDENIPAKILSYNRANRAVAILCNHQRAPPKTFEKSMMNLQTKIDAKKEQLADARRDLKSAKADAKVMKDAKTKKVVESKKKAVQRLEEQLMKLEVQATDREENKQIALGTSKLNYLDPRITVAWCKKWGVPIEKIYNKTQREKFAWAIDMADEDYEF
Nature of the test: Human topoisomerase I relaxation assay. To be noted: 1 μM, supercoiled pHOT1 substrate. In kind it is biochemical. An outline of the steps:
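Supercoiled pHOT1 (0.25 μg) relaxed by 2 U recombinant human topo I, without or with test compound at 1 μM; DMSO vehicle control; relaxed-DNA marker run alongside. Products separated on 1% agarose in 1X TAE without ethidium bromide and visualized on a UV transilluminator.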

Test [3] has as its system Enterococcus faecalis (ATCC 19433). Nature of the test: MIC determination, broth dilution. In kind it is cell-based. The settings on record: E. faecalis ATCC 19433, broth dilution, 37 °C 18 h. In outline:
(§2)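 Broth dilution per CLSI. Overnight LB cultures diluted to 4000 CFU/mL in 96-well plates, then exposed to test compound at 1, 5, 10, 20, 50 or 100 μg/mL for 18 h at 37 °C. Growth read at 600 nm against DMSO-vehicle growth control; compound-only sterility control; ampicillin as strain-sensitivity control. MIC: lowest concentration inhibiting visible growth; MBC: lowest fully bactericidal concentration. Five experiments, each in triplicate.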
A general note: Broth dilution looks for growth in wells or tubes with falling amounts of substance.

Test [4] has as its system Staphylococcus aureus (ATCC 23235). As to the kind of experiment: MIC determination, broth dilution. In kind it is cell-based. The settings on record: S. aureus ATCC 23235, broth dilution, 37 °C 18 h. An outline of the steps:
as §2

A further test deals with MCF‐10A cells. Nature of the test: MTT assay, cytotoxicity on normal cells. In kind it is cell-based, human. The settings on record: 72 h. In outline:
as §1

The test system of test [5] is MCF‐7 cells. As to the kind of experiment: Immunofluorescence analysis of β‐actin. To be noted: MCF‐7, 24 h, IC50 value / 5 μM. In kind it is cell-based, human.
Test [6] has as its system MCF‐7 cells. Nature of the test: TUNEL assay. To be noted: MCF‐7, 24 h, at IC50 value. In kind it is cell-based, human.
The subject of test [7] is Escherichia coli (ATCC 25922). Nature of the test: MIC determination, broth dilution. In kind it is cell-based. To be noted: E. coli ATCC 25922, broth dilution, 37 °C 18 h. An outline of the steps:
as §2

For test [8], the system named is MCF‐7 cells. Nature of the test: MTT assay. In kind it is cell-based, human. In outline:
as §1

Test [9] relates to Gram‐positive and Gram‐negative bacteria (E. coli, S. aureus, E. faecalis). Nature of the test: MBC determination and ampicillin control, broth dilution, all strains. In kind it is cell-based. The settings on record: all strains used, standard antibiotic control. An outline of the steps: as §2
[10] abbreviates: MCF‐10A normal mammary epithelium, MTT.

One may read the IC50 as the point on the concentration scale where inhibition reaches its midpoint. A low value points to greater potency. One may read the MIC as the lowest concentration found to suppress growth. High values mean weaker potency, low ones greater potency.

Sequence of human topoisomerase II (P11388 whole entry): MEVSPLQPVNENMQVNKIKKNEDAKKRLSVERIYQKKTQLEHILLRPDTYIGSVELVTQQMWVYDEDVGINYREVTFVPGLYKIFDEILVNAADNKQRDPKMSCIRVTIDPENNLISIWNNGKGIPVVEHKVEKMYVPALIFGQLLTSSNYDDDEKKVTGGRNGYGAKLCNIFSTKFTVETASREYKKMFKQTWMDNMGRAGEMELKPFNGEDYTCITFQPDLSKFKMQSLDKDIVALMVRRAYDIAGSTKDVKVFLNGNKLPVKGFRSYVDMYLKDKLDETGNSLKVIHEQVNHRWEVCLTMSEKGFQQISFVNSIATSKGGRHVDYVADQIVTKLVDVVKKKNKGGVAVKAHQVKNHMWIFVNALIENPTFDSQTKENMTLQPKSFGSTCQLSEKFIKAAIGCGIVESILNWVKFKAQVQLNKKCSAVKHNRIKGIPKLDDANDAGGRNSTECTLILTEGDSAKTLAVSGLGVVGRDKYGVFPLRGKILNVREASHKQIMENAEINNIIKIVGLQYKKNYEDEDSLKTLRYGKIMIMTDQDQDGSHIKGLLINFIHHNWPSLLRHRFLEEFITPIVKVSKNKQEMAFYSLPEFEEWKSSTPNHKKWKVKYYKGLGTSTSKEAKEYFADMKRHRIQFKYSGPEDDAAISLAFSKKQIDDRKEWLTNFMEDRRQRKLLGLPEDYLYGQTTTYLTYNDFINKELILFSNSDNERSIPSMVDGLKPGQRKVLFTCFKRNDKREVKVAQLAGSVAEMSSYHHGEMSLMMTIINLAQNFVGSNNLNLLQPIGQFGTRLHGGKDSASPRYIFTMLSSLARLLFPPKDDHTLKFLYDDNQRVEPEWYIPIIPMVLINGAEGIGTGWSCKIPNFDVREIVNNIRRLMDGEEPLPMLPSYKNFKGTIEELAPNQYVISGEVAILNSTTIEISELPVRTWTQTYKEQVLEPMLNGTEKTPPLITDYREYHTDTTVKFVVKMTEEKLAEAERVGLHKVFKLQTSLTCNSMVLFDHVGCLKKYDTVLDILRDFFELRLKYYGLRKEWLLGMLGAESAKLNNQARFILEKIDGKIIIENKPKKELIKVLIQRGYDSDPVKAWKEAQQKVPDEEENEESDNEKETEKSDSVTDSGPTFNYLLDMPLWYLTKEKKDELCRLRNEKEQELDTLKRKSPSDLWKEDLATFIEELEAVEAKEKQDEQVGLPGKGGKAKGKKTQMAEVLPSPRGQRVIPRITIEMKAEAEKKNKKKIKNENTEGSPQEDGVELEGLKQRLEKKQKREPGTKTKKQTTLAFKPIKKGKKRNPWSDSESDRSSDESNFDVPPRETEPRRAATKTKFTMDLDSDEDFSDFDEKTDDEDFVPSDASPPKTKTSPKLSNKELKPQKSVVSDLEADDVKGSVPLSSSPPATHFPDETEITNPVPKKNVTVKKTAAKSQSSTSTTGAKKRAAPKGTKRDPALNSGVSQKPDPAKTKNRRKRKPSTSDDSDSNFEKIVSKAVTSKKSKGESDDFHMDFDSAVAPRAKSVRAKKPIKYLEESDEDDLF

Regarding `C=C1[C@@H](C)[C@H]2[C@H](Cc3ccccc3)NC(=O)[C@]23OC(=O)/C=C/[C@H](O)CCC[C@@H](C)C/C=C/[C@H]3[C@@H]1O` [CB, cytochalasin B, reference compound], the “effect on actin depolymerization” value in test [1] is given as “no relevant changes in RFU”. Also, in [1] (initial value 28,000 RFU), the “actin depolymerization curve, RFU reached” value is listed as “about 28,000 RFU”. Moreover, in test [2], the “effect on actin polymerization” value was “totally impeded the actin polymerization” and the “actin polymerization curve, RFU reached (lowest point/plateau)” value is “approximately 20,000 RFU”.
As to “[4,5‐dichloro‐[(N‐methyl‐N’(2‐hydroxy‐2‐phenyl‐ethyl)imidazole‐2‐ylidene]silver(I)] acetate [Compound 6]”, the “inhibition of hTopo II activity” value on human topoisomerase II (1 μM) is on record as “did not produce the enzyme inhibition”; against human topoisomerase II (10 μM) it was “totally inhibit the hTopo II activity”. In addition, the IC50 in the test with MDA‐MB‐231 cells (MDA‐MB‐231, MTT, 72 h) is 38.1 ± 0.8 µM; with MCF‐10A cells (setting [10]) it was above 200 µM; in the test with MCF‐7 cells [8] (MCF‐7, MTT, 72 h), 13.2 ± 0.3 µM. At recombinant human topo I, the “inhibition of hTopo I activity” value is given as “total inhibition of the enzyme activity”. Also, the “effect on actin depolymerization” value in test [1] is listed as “able to act as a depolymerization inducer”. The MIC in [3] was determined as 10 µg/mL; in [4], 5 µg/mL; in [7], 10 µg/mL. For the same molecule, the “actin cytoskeleton organization / cell morphology” value in the test on MCF‐7 cells [5] was “caused comparable disorganization of this structure”. Besides, in the test with MCF‐7 cells [6], the “apoptosis (green nuclear fluorescence, DNA fragmentation)” value is given as “induced apoptosis”. Moreover, the “effect on actin polymerization” value in test [2] is “inhibitory activity on the polymerization of G‐actin, higher than that of CB”. Further, the “time to reach the lowest point of the polymerization curve” value in test [2] is “around 12 minutes”. The “actin polymerization curve, RFU reached (lowest point/plateau)” value in test [2] is “approximately 13,000 RFU”.
On to `N.N.[Cl][Pt][Cl]` [Cisplatin, reference compound], for which the IC50 with MDA‐MB‐231 cells (MDA‐MB‐231, MTT, 72 h) is 28.7 ± 0.4 µM; in the test with MCF‐10A cells (setting [10]), 81.3 ± 0.6 µM; in the test on MCF‐7 cells [8] (MCF‐7, MTT, 72 h), 35.8 ± 0.7 µM.
Consider `C/C1=C/C(=O)O[C@@H]2C[C@@H](CC[C@H](C)/C=C\C=C\CC1)O[C@@](O)([C@@H]1CSC(=O)N1)C2` [Latrunculin A, reference compound], for which the IC50 was determined as 0.024 µM in the test with MDA‐MB‐231 cells (Homo sapiens, MDA-MB-231, 72 h); 0.045 µM in the test with MCF‐10A cells (Homo sapiens, MCF-10A); 0.14 µM in the test with MCF‐7 cells [8] (Homo sapiens, MCF7, 72 h). The “effect on actin depolymerization” value in test [1] is “actin depolymerization has occurred”. In addition, the “effect on actin polymerization” value in test [2] is given as “totally impeded the actin polymerization”.
As to `CC1(C)S[C@@H]2[C@H](NC(=O)[C@H](N)c3ccccc3)C(=O)N2[C@H]1C(=O)O` [ampicillin, Ampicillin], in [9], the “strain sensibility to ampicillin” value was “ampicillin‐sensible”.
Consider `COC(Cn1ccn(C)[c]1=[Ag-2][I])c1ccccc1` (stereo not shown) [Compound 3, [N‐methyl,N’‐(2‐metoxy‐2‐phenyl)ethyl‐imidazole‐2‐ylidenesilver(I)] iodide], for which the IC50 in the test with MDA‐MB‐231 cells (MDA‐MB‐231, MTT, 72 h) is 52.6 ± 0.3 µM; in the test on MCF‐10A cells (setting [10]) it was above 200 µM; with MCF‐7 cells [8] (MCF‐7, MTT, 72 h), 31.8 ± 0.8 µM. The MIC in test [3] was 10 µg/mL; in test [4], 5 µg/mL; in [7] it was 5 µg/mL.

(Values after publication PMC9804882 (Chemmedchem, 2022).)
